SMILES strings stand for the structures. Like-named read-outs stand apart in the source and are kept apart here.

Format in all cases: in vivo, mouse
Series [1] relates to U87 MG tumor. As to conditions: for Tumor to brain ratio: ex vivo.
Series [2] has as its system U87 MG glioblastoma xenografts. Briefly: Small animal PET imaging of U87 MG glioblastoma xenografts. The gist of the method:
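Mice carrying U87 MG xenografts in the right shoulder were given 100–200 μl tracer (80–160 mCi/μmol), e.g. 200 μCi in 100 μl 15 % PEG300/85 % 0.9 % saline. PET/CT gave coronal and axial reconstructions, and tumour uptake and SUV were derived. Blocked mice were pre-injected with a 50-fold excess of Olaparib (3.7 μmol in 100 μl of the same vehicle).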

For series [3], the system named is U87 MG glioblastoma xenografts. The series is described as follows: Biodistribution study in tumor xenograft mice. The gist of the method: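 Tumour xenograft mice were injected with the tracer, with or without Olaparib pre-injection. Mice were euthanized at 90 min p.i. and organ radioactivity was counted, expressed as %ID/g (n = 4, mean ± SD). Tumour-to-non-target tissue ratios, including tumour/brain and tumour/muscle, were calculated.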

In series [4] the test system is U87 MG tumor. The series is described as follows: Autoradiography of resected tissues. The gist of the method: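 U87 MG tumour-bearing mice got the 18F-labelled fluorescent PARP1 tracer alone, or the tracer 30 min after Olaparib as a blocking agent. Tumour, brain and muscle were resected, and tumour slices were imaged by autoradiography beside H&E staining. Tissue/muscle ratios were calculated for tumours and brains in the non-blocked and blocked groups.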

The nature of another series: Ex vivo blood half-life. As to conditions: tail vein injection, 27 μCi, 100 μl. The gist of the method: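 For blood clearance, the tracer was given by tail vein. Blood was collected at 5, 15, 30, 60 and 120 min, weighed and γ-counted, and expressed as %IA/g (n = 4). A weighted t1/2 was derived.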
Where [5] appears, read: blocked, pre-injection of Olaparib.

`CC1=CC(C)=[N+]2C1=Cc1ccc(CCC(=O)N3CCN(C(=O)c4cc(Cc5n[nH]c(=O)c6ccccc56)ccc4F)CC3)n1[B-]2(F)[18F]` (stereo not drawn) [[^18F]PARPi-FL]: in the series with U87 MG tumor [1] (autoradiography), the “Reduction of tumor uptake in Olaparib-blocked organs” value is 66±9% and the “Tumor to brain ratio” value is “ninefold”. In the series on U87 MG tumor [1] (surface fluorescence imaging), the “Reduction of tumor uptake in Olaparib-blocked organs” value is listed as 74±12% and the “Tumor to brain ratio” value is “sevenfold”. For the same molecule, the “Organ uptake / excretion seen by PET” value in series [2] (PET imaging) was “high uptake in the liver and in the intestinal tract”. Besides, in series [2] (non-blocked), the “Standardized uptake value (SUV) in U87 MG tumors” value came out at 1.10±0.53 and the “Uptake in U87 MG tumors” value is listed as 0.78±0.1. The “Standardized uptake value (SUV) in U87 MG tumors” value in series [2] (pre-injection of an excess of Olaparib (50-fold)) is 0.10±0.06. The “Tumor to muscle ratio” value in series [3] (90 min post injection) was 4±0.6. For the same molecule, in series [3] (U87 MG xenograft-bearing mice, bone uptake), the “Metabolic stability in vivo (defluorination)” value was “quick metabolic defluorination”. For the same molecule, in series [3] (biodistribution), the “Tumor to brain tissue ratio” value is recorded as 12±2.1. Besides, the “Reduction of uptake in blocked U87 MG tumors” value in series [3] (blocked U87 MG tumors) stood at 84%. In series [3] (setting [5]), this molecule had a Kidneys uptake of 0.4±0.1 %ID/g and a Liver uptake of 2.02± 0.2 %ID/g. In series [3] (non-blocked), the Kidneys uptake was determined as 0.7±0.1 %ID/g and the Liver uptake turned out to be 3.8±0.4 %ID/g. This molecule showed a Tumor uptake in series [3] (positive control group (non-blocked), 90 min p.i.) of 0.78±0.1 %ID/g. Also, in the series with U87 MG tumor [4] (Olaparib blocking), the “Lowering of tumor to muscle ratio by blocking” value was “approximately 66%”. The “Overall reduction of tumor uptake in blocked mice (autoradiography)” value in the series on U87 MG tumor [4] (Olaparib injected 30 min before tracer) was found to be 80±12%. In the series with U87 MG tumor [4] (Olaparib-blocked mice), the “Brain to muscle ratio (autoradiography)” value was found to be 1.02±0.22 and the “Tumor to muscle ratio (autoradiography)” value is listed as 2.6±1.6. In the series on U87 MG tumor [4] (non-blocked mice), the “Brain to muscle ratio (autoradiography)” value turned out to be 0.87± 0.48 and the “Tumor to muscle ratio (autoradiography)” value stood at 7.5±0.9. The “Blood half-life, weighted t1/2” value in “Ex vivo blood half-life” is on record as 15.6 min.

Values taken from PMC4609241 (Molecular imaging and biology : MIB : the official …, 2015).
